In ChEMBL document CHEMBL4364254 (J Med Chem, 2019):
The source made the active and inactive calls.

What was measured:
[1] = biological target: Mu-type opioid receptor (Homo sapiens, UniProt P35372); test: Displacement of [3H]DAMGO from recombinant human MOR after 120 mins by scintillation counting analysis
[2] = Displacement of [125I]alpha-dendrotoxin from rat brain voltage-gated potassium ion channel after 60 mins by scintillation counting analysis
[3] = tested on: Mus musculus; test: Anti-hepatosteatosis activity in ethanol-induced C57BL/6 mouse model of hepatic steatosis assessed as reduction in liver weight at 0.3 mg/kg, po administered once daily via gavage for last 2 weeks of study measured post-last dose; assay type: functional, organism-based
Method in brief: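 Female C57BL/6J mice (9 weeks old, 19–21 g) were kept on Lieber–DeCarli liquid diet, with ethanol raised from 1 to 5% (v/v) over 15 d and then held for 4 weeks, pair-fed. Dosing was 0.03, 0.1 or 0.3 mg/kg by oral gavage once daily for the last 2 weeks, in 0.5% Na-CMC/1% NMP/0.3% Tween 80. Read-outs were Oil Red O on 10 μm liver sections imaged at 10× and liver weight normalized to brain weight. n = 6–10 per group; t test versus ethanol + vehicle.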

[4] = Displacement of [3H]batrachotoxinin from rat brain voltage-gated sodium ion channel site 2 after 60 mins by scintillation counting analysis
[5] = biological target: Histamine H2 receptor (Homo sapiens, UniProt P25021); test: Displacement of [125I]APT from recombinant human H2 receptor after 120 mins by scintillation counting analysis
Sequence of Histamine H2 receptor (P25021 whole entry): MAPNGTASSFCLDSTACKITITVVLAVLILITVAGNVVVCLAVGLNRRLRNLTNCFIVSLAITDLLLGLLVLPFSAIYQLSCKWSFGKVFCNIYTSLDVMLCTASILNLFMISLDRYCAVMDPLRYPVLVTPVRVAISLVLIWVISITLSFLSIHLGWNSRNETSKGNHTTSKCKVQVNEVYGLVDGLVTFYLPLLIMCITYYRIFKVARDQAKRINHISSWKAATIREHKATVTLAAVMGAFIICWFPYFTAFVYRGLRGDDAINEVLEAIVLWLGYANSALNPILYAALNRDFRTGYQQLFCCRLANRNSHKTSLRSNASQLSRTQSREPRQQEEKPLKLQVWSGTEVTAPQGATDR

[6] = biological target: Endothelin-1 receptor (Homo sapiens, UniProt P25101); test: Displacement of [125I]endothelin-1 from recombinant human ETA receptor after 120 mins by scintillation counting analysis
Sequence of Endothelin-1 receptor (P25101 whole entry): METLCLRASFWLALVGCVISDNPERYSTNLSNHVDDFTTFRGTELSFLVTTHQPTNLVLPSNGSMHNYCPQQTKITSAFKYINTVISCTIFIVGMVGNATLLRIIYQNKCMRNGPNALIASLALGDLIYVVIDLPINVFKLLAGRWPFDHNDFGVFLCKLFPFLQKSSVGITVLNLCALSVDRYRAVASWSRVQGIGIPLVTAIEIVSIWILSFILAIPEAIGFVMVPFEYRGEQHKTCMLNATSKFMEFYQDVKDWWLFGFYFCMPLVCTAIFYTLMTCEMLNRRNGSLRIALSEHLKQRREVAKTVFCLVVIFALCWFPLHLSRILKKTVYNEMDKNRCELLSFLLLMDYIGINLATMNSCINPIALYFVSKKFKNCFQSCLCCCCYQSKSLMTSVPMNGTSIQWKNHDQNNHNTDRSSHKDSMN

[7] = biological target: Prostaglandin G/H synthase 1 (Homo sapiens, UniProt P23219); test: Activity at human recombinant COX1 using arachidonic acid as substrate measured after 3 mins by ADHP reagent based fluorescence assay
Sequence of Prostaglandin G/H synthase 1 (P23219 whole entry): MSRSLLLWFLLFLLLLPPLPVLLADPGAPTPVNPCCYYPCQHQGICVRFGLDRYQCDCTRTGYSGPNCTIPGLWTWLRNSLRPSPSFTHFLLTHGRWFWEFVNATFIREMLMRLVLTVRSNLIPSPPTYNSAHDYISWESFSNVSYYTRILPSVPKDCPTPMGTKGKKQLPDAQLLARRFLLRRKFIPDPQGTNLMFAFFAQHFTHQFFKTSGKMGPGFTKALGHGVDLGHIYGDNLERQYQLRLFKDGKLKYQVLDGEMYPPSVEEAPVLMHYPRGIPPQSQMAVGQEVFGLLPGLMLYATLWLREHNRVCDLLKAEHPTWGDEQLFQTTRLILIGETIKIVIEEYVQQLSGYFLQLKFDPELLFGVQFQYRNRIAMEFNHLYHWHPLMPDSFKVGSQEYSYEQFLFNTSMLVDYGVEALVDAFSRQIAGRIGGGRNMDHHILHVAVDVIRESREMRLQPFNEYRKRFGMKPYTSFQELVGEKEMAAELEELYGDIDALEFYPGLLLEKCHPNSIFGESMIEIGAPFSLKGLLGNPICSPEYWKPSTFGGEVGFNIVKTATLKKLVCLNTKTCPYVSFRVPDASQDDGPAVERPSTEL

[8] = biological target: Cytochrome P450 2B6 (Homo sapiens, UniProt P20813); test: Induction of CYP2B6 in human HepaRG cells at 10 uM measured after 24 hrs by qRT-PCR analysis relative to phenobarbital; assay type: ADME, cell-based; details: hepatocytes
Method in brief: (§1)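 Cryopreserved HepaRG cells were plated on collagen I in Williams' E medium with GlutaMAX. On day 4 they were treated with 10 μM compound in serum-free induction medium for 24 h at 37 °C; the vehicle was 1% DMSO. Positive controls were omeprazole 50 μM (CYP1A2), phenobarbital 1 mM (CYP2B6) and rifampicin 10 μM (CYP3A4). mRNA was read by TaqMan qPCR with GAPDH as reference, using ΔΔCt, and expressed as % of the positive control.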

[9] = biological target: Vasopressin V1a receptor (Homo sapiens, UniProt P37288); test: Displacement of [3H]AVP from recombinant human V1A receptor after 60 mins by scintillation counting analysis
Sequence of Vasopressin V1a receptor (P37288 whole entry): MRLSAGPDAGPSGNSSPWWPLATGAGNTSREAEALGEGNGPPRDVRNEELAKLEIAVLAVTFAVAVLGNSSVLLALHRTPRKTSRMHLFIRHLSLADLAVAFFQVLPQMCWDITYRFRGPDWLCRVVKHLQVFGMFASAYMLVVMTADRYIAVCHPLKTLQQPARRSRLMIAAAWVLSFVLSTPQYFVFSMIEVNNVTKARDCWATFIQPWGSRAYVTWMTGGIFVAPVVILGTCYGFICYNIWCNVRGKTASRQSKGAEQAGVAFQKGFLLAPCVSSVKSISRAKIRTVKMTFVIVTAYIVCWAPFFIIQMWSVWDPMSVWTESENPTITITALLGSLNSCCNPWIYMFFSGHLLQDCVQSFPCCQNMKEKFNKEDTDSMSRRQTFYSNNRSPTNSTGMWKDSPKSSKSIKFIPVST

[10] = biological target: Sodium-dependent serotonin transporter (Homo sapiens, UniProt P31645); test: Displacement of [3H]imipramine from recombinant human serotonin transporter after 120 mins by scintillation counting analysis
Sequence of Sodium-dependent serotonin transporter (P31645 whole entry): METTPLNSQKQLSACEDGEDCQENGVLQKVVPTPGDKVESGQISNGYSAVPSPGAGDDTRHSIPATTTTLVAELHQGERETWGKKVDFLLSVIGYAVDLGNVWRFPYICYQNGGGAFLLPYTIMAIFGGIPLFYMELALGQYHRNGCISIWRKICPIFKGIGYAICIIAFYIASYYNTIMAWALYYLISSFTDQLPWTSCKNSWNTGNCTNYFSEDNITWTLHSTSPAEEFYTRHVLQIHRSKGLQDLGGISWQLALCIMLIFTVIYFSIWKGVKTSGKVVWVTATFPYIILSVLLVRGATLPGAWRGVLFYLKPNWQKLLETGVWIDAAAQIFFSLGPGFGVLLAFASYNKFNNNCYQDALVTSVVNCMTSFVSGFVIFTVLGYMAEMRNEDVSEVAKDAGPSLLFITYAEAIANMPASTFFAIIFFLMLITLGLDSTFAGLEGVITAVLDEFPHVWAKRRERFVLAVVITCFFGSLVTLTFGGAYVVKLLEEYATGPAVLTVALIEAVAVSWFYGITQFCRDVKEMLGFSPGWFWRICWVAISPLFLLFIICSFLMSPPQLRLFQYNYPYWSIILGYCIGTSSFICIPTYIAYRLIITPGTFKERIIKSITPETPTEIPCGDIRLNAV

[11] = biological target: 5-hydroxytryptamine receptor 2A (Homo sapiens, UniProt P28223); test: Displacement of [125I](+/-)DOI from recombinant human 5HT2A receptor after 60 mins by scintillation counting analysis
Sequence of 5-hydroxytryptamine receptor 2A (P28223 whole entry): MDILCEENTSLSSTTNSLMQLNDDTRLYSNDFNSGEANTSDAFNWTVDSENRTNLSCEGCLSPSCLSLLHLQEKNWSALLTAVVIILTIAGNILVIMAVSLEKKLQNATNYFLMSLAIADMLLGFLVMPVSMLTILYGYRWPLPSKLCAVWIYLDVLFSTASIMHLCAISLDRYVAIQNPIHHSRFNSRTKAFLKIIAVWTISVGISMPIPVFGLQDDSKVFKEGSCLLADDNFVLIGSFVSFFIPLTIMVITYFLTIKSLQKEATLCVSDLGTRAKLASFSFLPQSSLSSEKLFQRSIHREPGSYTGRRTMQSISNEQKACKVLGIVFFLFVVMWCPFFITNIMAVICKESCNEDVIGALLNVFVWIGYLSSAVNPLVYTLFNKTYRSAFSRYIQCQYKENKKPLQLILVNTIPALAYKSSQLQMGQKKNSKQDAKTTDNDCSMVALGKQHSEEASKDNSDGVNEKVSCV

[12] = biological target: D(2) dopamine receptor (Homo sapiens, UniProt P14416); test: Displacement of [3H]7-OH-DPAT from recombinant human D2s receptor after 60 mins by scintillation counting analysis
[13] = biological target: Glutamate NMDA receptor; test: Displacement of [3H]CGP 39653 from rat brain NMDA receptor after 60 mins by scintillation counting analysis
[14] = biological target: Cytochrome P450 3A4 (Homo sapiens, UniProt P08684); test: Induction of CYP3A4 in human HepaRG cells at 10 uM measured after 24 hrs by qRT-PCR analysis relative to rifampicin; assay type: ADME, cell-based; details: hepatocytes
Method in brief: as §1, with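 “GlutaMAX.” for “GlutaMAX. On day 4 they were treated with 10 μM compound in serum-free induction medium for 24 h at 37 °C; the vehicle was 1% DMSO.”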

[15] = biological target: Cholecystokinin receptor type A (Homo sapiens, UniProt P32238); test: Displacement of [125I]CCK-8s from recombinant human CCK1 receptor after 60 mins by scintillation counting analysis
[16] = biological target: 3',5'-cyclic-AMP phosphodiesterase 4D (Homo sapiens, UniProt Q08499); test: Activity at human recombinant PDE4D2 using [3H]cAMP as substrate measured after 20 mins by scintillation counting analysis
Sequence of 3',5'-cyclic-AMP phosphodiesterase 4D (Q08499 whole entry): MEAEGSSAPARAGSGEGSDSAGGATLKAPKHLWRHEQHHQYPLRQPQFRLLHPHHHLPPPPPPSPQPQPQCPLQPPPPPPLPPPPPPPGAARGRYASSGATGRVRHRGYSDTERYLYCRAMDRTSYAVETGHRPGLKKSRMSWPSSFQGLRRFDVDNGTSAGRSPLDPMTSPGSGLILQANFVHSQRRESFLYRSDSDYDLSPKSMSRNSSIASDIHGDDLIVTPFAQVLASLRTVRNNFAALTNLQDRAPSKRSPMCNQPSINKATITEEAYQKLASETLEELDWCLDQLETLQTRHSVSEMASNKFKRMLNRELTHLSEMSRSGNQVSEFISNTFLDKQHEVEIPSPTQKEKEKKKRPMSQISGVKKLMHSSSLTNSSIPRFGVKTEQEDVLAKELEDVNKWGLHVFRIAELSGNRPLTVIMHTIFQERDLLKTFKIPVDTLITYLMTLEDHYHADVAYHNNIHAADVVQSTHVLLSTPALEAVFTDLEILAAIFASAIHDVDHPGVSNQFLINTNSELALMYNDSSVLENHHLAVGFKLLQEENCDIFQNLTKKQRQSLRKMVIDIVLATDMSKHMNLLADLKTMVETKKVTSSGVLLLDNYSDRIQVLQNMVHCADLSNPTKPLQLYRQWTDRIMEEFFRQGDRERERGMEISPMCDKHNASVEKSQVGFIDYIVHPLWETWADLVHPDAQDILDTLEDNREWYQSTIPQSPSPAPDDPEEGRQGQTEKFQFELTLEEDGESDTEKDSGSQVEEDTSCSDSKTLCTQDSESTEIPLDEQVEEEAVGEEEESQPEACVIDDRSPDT

[17] = Cmax in C57BL6 mouse plasma at 0.3 mg/kg, po measured at 2 hrs post dose by LC-MS/MS analysis; assay type: ADME, organism-based; parameters: dose 0.3 mg/kg, route oral
Method in brief: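 Female C57BL6 mice, 8 weeks old, received a single oral dose of 0.3 mg/kg in 1% NMP/0.3% Tween 80 in 0.5% Na-CMC. […] Maximum observed concentrations are reported; plasma clearance and half-life come from PK analysis.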

[18] = biological target: Cytochrome P450 1A2 (Homo sapiens, UniProt P05177); test: Induction of CYP1A2 in human HepaRG cells at 10 uM measured after 24 hrs by qRT-PCR analysis relative to omeprazole; assay type: ADME, cell-based; details: hepatocytes; method in brief: as §1
[19] = biological target: Beta-2 adrenergic receptor (Homo sapiens, UniProt P07550); test: Displacement of [3H](-)CGP12177 from recombinant human beta2 adrenergic receptor after 120 mins by scintillation counting analysis
[20] = biological target: Acetylcholinesterase (Homo sapiens, UniProt P22303); test: Activity at human recombinant ACHE using acetylthiocholine as substrate measured after 30 mins by spectrophotometric assay
Sequence of Acetylcholinesterase (P22303 whole entry): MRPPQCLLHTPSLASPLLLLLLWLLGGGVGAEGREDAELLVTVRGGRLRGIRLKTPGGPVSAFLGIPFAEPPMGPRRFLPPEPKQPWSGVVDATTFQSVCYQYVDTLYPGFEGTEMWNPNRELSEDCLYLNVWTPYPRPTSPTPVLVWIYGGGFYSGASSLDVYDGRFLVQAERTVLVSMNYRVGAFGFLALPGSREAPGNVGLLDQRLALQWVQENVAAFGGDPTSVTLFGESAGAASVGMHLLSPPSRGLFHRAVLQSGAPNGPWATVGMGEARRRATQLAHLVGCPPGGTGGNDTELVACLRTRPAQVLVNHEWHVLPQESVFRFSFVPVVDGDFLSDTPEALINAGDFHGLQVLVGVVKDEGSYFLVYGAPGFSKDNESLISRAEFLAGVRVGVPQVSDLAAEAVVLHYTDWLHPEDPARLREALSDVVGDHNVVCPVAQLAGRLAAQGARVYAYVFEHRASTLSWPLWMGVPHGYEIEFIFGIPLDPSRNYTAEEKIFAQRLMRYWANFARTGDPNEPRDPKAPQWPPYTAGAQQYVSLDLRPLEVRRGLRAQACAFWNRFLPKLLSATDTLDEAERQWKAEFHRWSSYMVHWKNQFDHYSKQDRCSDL

Sequence of Mu-type opioid receptor (P35372 whole entry): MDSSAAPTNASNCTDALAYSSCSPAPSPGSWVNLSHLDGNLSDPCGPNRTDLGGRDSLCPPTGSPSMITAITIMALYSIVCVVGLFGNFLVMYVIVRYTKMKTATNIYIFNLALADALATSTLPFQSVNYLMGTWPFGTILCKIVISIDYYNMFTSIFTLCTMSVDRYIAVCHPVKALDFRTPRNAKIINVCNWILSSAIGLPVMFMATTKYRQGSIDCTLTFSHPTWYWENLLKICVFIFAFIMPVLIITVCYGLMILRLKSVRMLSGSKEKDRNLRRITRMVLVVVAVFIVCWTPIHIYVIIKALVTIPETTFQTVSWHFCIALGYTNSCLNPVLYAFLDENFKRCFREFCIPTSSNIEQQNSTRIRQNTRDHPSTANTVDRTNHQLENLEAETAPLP

O=C(Nc1ccc(OC(F)F)nc1)NC1CCN(c2ncnc3c2nc(-c2ccccc2Cl)n3-c2ccc(Cl)cc2)CC1
940 ng/mL: Cmax [17]
< 1%: Activity [18]
> 10 µM: EC50 [1] | IC50 [1] | EC50 [2] | IC50 [2] | EC50 [4] | IC50 [4] | EC50 [5] | IC50 [5] | EC50 [6] | IC50 [6] | EC50 [7] | IC50 [7] | EC50 [9] | IC50 [9] | EC50 [10] | IC50 [10] | EC50 [11] | IC50 [11] | EC50 [12] | IC50 [12] | EC50 [13] | IC50 [13] | EC50 [15] | IC50 [15] | EC50 [16] | IC50 [16] | EC50 [19] | IC50 [19] | EC50 [20] | IC50 [20]
< 10%: Activity [8] | Activity [14]
active: Activity [3]
